Results collected from several papers.
Protocols differ between the studies behind these lines.
Target: Tyrosine-protein kinase CSK (CSK, Homo sapiens, UniProt P41240)

SMILES | assay | test system | setting | quantity | result
CC(C)(O)[C@H]1CC[C@H](Nc2ccc3ncc(-c4cccc(C(F)(F)F)c4)n3n2)CC1 | enzyme activity, inhibitor | – | 1 µM | remaining activity | 95.3%
Nc1ncnc2occ(-c3ccc(NC(=O)Nc4cc(C(F)(F)F)ccc4F)cc3)c12 | enzyme activity, inhibitor | – | 20 µM | remaining activity | 2%
CNc1cc(Oc2cc(C(=O)Nc3cc(N4CCN(C)CC4)cc(C(F)(F)F)c3)ccc2C)ncn1 | target engagement in cells, inhibitor, chemoproteomics | Huh-7 | 1 µM | inhibition | -15%
O=C(Nc1cnn(-c2csc(C(=O)NC3COC3)c2)c1)Nc1ccccc1Cl | enzyme activity, inhibitor | – | 5 µM | remaining activity | 99.2%
Cn1nc(C(F)(F)F)cc1-c1cnc(N2CCc3cc(S(=O)(=O)Nc4c(F)cc(Cl)cc4F)cc(N4CCCC4=O)c32)nc1 | cell-free assay, competition with immobilised ligand | – | 1 µM | remaining binding | 93%
COc1cc2nccc(Oc3ccc(NC(=O)c4c5n(n(-c6ccc(F)cc6)c4=O)CCCC5)cc3)c2cc1OC | enzyme activity, inhibitor | – | 0.1 µM | inhibition | 2%
CN(c1ncccc1CNc1nc(Nc2ccc3c(c2)CC(=O)N3)ncc1C(F)(F)F)S(C)(=O)=O | enzyme activity, inhibitor | – | 1 µM | inhibition | 29.1%
Cc1ccc(C(=O)Nc2ccc(CN3CCN(C)CC3)c(C(F)(F)F)c2)cc1C#Cc1cnc2cccnn12 | enzyme activity, inhibitor | – | 23.5 nM | remaining activity | 15%
CS(=O)(=O)CCNCc1ccc(-c2ccc3ncnc(Nc4ccc(OCc5cccc(F)c5)c(Cl)c4)c3c2)o1 | enzyme activity, inhibitor | – | 0.5 µM | remaining activity | 106%
CC/C(=N\NC(=O)NCc1cccc(O)c1)c1ccc(O)c(C)c1O | enzyme activity, inhibitor | – | 0.1 µM | inhibition | -4.9%
Nc1nc(NC2CCCCC2)sc1C(=O)c1ccccc1 | enzyme activity, inhibitor | – | 10 µM | remaining activity | 95%
COc1cc(Cl)c(C(=O)N[C@@H](CN[C@H]2CC[C@@H](N)CC2)Cc2ccc(C#N)cc2)cc1-c1ccc(CN[C@H](C)c2ccc(C)cc2)o1 | enzyme activity, inhibitor | – | 1 µM | remaining activity | 99%
C[C@H](c1cccc(C#N)c1)n1cc(Cl)cc(C(N)=O)c1=N | cell-free assay, competition with immobilised ligand | – | 1 µM | remaining binding | 100%
FC(F)(F)Oc1cccc(-c2cnc3ccc(-c4ccncc4)nn23)c1 | enzyme activity, inhibitor, radiometric | – | 5 µM | activity vs control | 100%
CN1CC(Oc2cnc(C#N)cc2-c2ccn3nc(NC(=O)C4CC4)cc3c2)C1 | enzyme activity, inhibitor | – | 1 µM | inhibition | -11%
O=C1NC(=O)c2cc(Nc3ccc(F)cc3)c(Nc3ccc(F)cc3)cc21 | enzyme activity, inhibitor | – | 0.5 µM | remaining activity | 92%
Cn1nc(C(=O)NCc2ccc(C(=O)O)cc2)cc1-c1ccc2[nH]ccc2c1 | cell-free assay, competition with immobilised ligand | – | 0.1 µM | remaining binding | 94%

SMILES | assay | test system | setting | quantity | result
Cc1sc(C(=O)NC2COC2)cc1-n1cc(NC(=O)Nc2c(F)cccc2Cl)cn1 | enzyme activity, inhibitor | – | 10 µM | remaining activity | 98%
CNC(=O)c1cc(Oc2ccc(NC(=O)Nc3ccc(Cl)c(C(F)(F)F)c3)cc2)ccn1 | enzyme activity, inhibitor | – | 0.3 µM | inhibition | -7%
CC(C)(C)c1nc2c(s1)c1nc(N)ncc1c1ccc(NS(=O)(=O)c3c(F)cccc3F)c(F)c12 | enzyme activity, inhibitor, radiometric | – | 1 µM | remaining activity | 87%
Oc1ccc(-c2nc(-c3ccncc3)c(-c3ccc(F)cc3)[nH]2)cc1 | enzyme activity, inhibitor | – | 0.5 µM | remaining activity | 93.7%
COc1cc2ncnc(Nc3ccc(Oc4ccccc4)cc3C)c2cc1OC | enzyme activity, inhibitor | – | 1 µM | inhibition | 91%
COc1cc(Nc2cnc(C#N)c(O[C@H](C)CN(C)C)n2)ncc1-c1cnn(C)c1 | enzyme activity, inhibitor, radiometric | – | 1 µM | remaining activity | 83%
Cc1nc(Cc2cccc(C(F)(F)F)c2)sc1-c1ccc(C(N)=O)nc1 | cell-free assay, competition with immobilised ligand | – | 1 µM | remaining binding | 88%
Cc1ccc(Nc2nccc(N(C)c3ccc4c(C)n(C)nc4c3)n2)cc1S(N)(=O)=O | enzyme activity, inhibitor | – | 0.3 µM | inhibition | -6%
CNC(=O)c1ccc(Nc2ncc(C(F)(F)F)c(NCc3nccnc3N(C)S(C)(=O)=O)n2)cc1 | cell-free assay, competition with immobilised ligand | – | 0.1 µM | remaining binding | 100%
CCN(CC)CCNC(=O)c1c(C)[nH]c(/C=C2\C(=O)Nc3ccc(F)cc32)c1C | enzyme activity, inhibitor | – | 0.3 µM | inhibition | -8%
C[C@@H]1CN(c2cc(-c3nn(C)c4ccc(OC5(C)CC5)cc34)ncn2)C[C@H](C)O1 | cell-free assay, competition with immobilised ligand | – | 1 µM | remaining binding | 100%
CS(=O)(=O)Nc1cccc(-c2csc(NC(=O)CSc3nc4nccnc4c(=O)n3CCc3ccccc3)n2)c1 | enzyme activity, inhibitor | – | 10 µM | inhibition | 4%
CO[C@@H](C)c1c(Nc2ccc([C@H](N(C)C(=O)C3CCS(=O)(=O)CC3)C(F)(F)F)cc2)cnc2cc(Cl)nn12 | cell-free assay, competition with immobilised ligand | – | 1 µM | remaining binding | 100%
FC(F)c1nc2ccccc2n1-c1nc(N2CCOCC2)nc(N2CCOCC2)n1 | enzyme activity, inhibitor | – | 10 µM | remaining activity | 84%
Cn1cc(Cl)c2c(Oc3c(F)cc(Nc4cc(Cl)nc(N)n4)cc3F)ccnc21 | cell-free assay, competition with immobilised ligand | – | 0.1 µM | remaining binding | 100%
N#CCCc1ccc2c(c1)-c1[nH]c3ccc([N+](=O)[O-])cc3c1CC(=O)N2 | cell-free assay | – | 0.5 µM | remaining signal | 96.3%
